# ChEMBL document CHEMBL1144713, “New selective inhibitors of steroid 11beta-hydroxylation in the adrenal cortex. Synthesis and structure-activity relationship of potent etomidate analogues” (J Med Chem, 2008)
# How the values were obtained:
# [1] = (§1) Displacement of [131I]IMTO from CYP450c 11 in Wistar rat adrenal membrane; assay type: cell membranes
# How it was run: (§2)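 Crude membranes from whole adrenals of adult male Wistar rats, homogenized in 10 mM K2HPO4/10 mM HEPES pH 7.1 and washed; 0.06–0.1 mg original tissue per vial. Competitors at 0.1 nM–300 µM with 2 nM 131I-IMTO (carrier added) in buffer containing 150 mM NaCl, 23 °C, 20–30 min. Filtration, γ counting. Nonspecific binding with 10 µM ETO. IC50 and Hill coefficient from curve fit, mean ± SD.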
# Rattus norvegicus = organism: Rattus norvegicus; assay: as §1; assay type: cell membranes; how it was run: as §2
# [2] = Inhibition on cortisol secretion in human NCI-H295 cells after 48 hrs; assay type: functional, cell-based; conditions: for IC50: Homo sapiens, NCI-H295, 48 h
# How it was run: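 NCI-h295 adrenocortical cells grown in RPMI 1640 with insulin, transferrin, selenium and 5% FCS. Compounds at 10 nM–100 µM added to 1 million cells/mL for 48 h, in triplicate. Supernatant cortisol measured by RIA and expressed as percent of control, with control from six uninhibited determinations. IC50 derived from these percentages.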
SMILES,IC50 [1] [nM],logIC50 (Rattus norvegicus),logIC50 [2],IC50 [2] [nM]
CC(C)OC(=O)c1cncn1[C@H](C)c1ccccc1,1.42,,,
COC(=O)c1cncn1[C@H](C)c1cccnc1,20.7,1.32,1.72,52.2
CC[C@H](c1ccccc1)n1cncc1C(=O)OC,6.23,,,
CC(=O)c1cncn1[C@H](C)c1ccccc1,59.8,1.78,1.96,59
COC(=O)c1cncn1[C@H](C)c1ccc(C)cc1,3.58,,,
C[C@H](c1ccccc1)n1cncc1C(=O)O,123000,,,
COC(=O)c1cncn1Cc1cccnc1,870,,,
COC(=O)c1cncn1[C@H](C)c1ccccc1,3.69,0.57,1.14,13.9
COC(=O)c1cncn1[C@@H](C)c1ccccc1,492,2.69,2.77,593
COC(=O)c1cncn1[C@@H]1CCc2ccccc21,3.26,,,
CCOC(=O)c1cncn1[C@H](C)c1ccc(I)cc1,4.37,,,
"COC(=O)c1cncn1[C@H](C)c1ccc(I)cc1 [IODOMETOMIDATE I-123, R-]",8.98,0.954,0.84,6.95
CNC(=O)c1cncn1[C@H](C)c1ccccc1,215,2.33,2.21,135
C[C@H](c1ccccc1)n1cncc1C(=O)OCCF,2.89,0.46,1.11,8.92
CON(C)C(=O)c1cncn1[C@H](C)c1ccccc1,14,1.18,1.45,19.5
COC(=O)c1cncn1[C@H](C)c1cccc(I)c1,4.44,,,
COC(=O)c1cncn1[C@H](C)c1ccc(CO)cc1,3.29,,,
COC(=O)c1cncn1Cc1ccccc1,28.8,1.46,1.51,32.1
COC(=O)c1cncn1[C@H](C)c1ccc(Br)cc1,8.95,,,
CCOC(=O)c1cncn1[C@H](C)c1ccccc1 [ETOMIDATE],1.08,0.033,0.66,4.57
CCCOC(=O)c1cncn1[C@H](C)c1ccccc1,2.89,,,
